# Target: T1, Dual specificity protein phosphatase 3 (Homo sapiens, UniProt P51452)
# Assay: Inhibition of recombinant vaccina H1-related phosphatase
# T1 sequence (P51452 whole entry): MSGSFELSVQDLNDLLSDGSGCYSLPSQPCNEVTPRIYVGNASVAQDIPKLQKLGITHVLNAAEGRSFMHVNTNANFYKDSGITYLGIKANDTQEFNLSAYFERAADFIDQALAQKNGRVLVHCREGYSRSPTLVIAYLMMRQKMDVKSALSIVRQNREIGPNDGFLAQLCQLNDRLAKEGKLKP
row,Structure (SMILES),IC50 [µM]
1,O=C1/C(=C/c2cn(-c3ccccc3)nc2-c2ccc(S(=O)(=O)N3CCOCC3)cc2)SC(=S)N1CCS(=O)(=O)O,2.4
2,O=C1/C(=C/c2cn(-c3ccccc3)nc2-c2ccc(Cl)cc2)SC(=S)N1CCS(=O)(=O)O,1.8
3,COc1ccc(-c2nn(-c3ccccc3)cc2/C=C2\SC(=S)N(CCS(=O)(=O)O)C2=O)cc1,1.8
4,Cc1ccc(-c2nn(-c3ccccc3)cc2/C=C2\SC(=S)N(CCS(=O)(=O)O)C2=O)cc1,3.1

# Target: T1, Dual specificity protein phosphatase 3
# Assay: Inhibition of recombinant vaccina H1-related phosphatase expressed in Escherichia coli by Michaelis-Menten kinetic studies
# Summary of the method: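 E. coli-expressed VHR (GST-fusion, thrombin-cleaved, gel-filtered) preincubated 10 min with several fixed inhibitor concentrations in Bis-Tris pH 6.0 buffer with DTT and 5% DMSO; started with pNPP at 0.2–10 Km; initial rates at 404 nm, no-enzyme corrected; Ki and mode by nonlinear fit to competitive, uncompetitive or mixed models, compared by AICc.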
row,Structure (SMILES),Ki [µM]
1,O=C1NC(=S)N(c2cccc(Cl)c2)C(=O)/C1=C\c1ccc[nH]1 (mixture of isomers),3.49
2,O=C1NC(=S)N(c2ccc(F)cc2)C(=O)/C1=C/c1ccc(Br)o1,12.1
3,O=C1NC(=S)/C(=C/c2ccc(-c3ccc([N+](=O)[O-])cc3)o2)S1,1.86
4,O=C(/C=C/c1ccco1)/C=C/c1ccc(-c2ccc(Cl)c(Cl)c2)o1,15.9
5,O=C1NC(=O)N(c2cccc(Br)c2)C(=O)/C1=C/c1ccc(-c2ccc(C(=O)O)cc2)o1 (mixture of isomers),16.2
6,O=C(O)c1cccc(-c2ccc(/C=N/Nc3ccc([N+](=O)[O-])cn3)o2)c1,13.8
7,"COc1ccc(OC)c2c1C(=O)c1ccccc1C2=O [1,4-DIMETHOXYANTHRAQUINONE]",3.07
8,Cc1ccc(C)n1-c1ccc(C(=O)O)c(O)c1,12.8
9,S=C(Nc1ccc2c(c1)oc1ccccc12)Nc1cccc2ccccc12,2.94
10,CC1=C(C#N)c2nc(N)c(C#N)c(C)c2/C1=C/c1ccc(-c2ccc(C(=O)O)c(Cl)c2)o1,3.87
11,O=C1c2cccc3c4ccccc4n(c23)C(=O)C1(O)O,13.8
12,O=C1/C(=C/c2ccc(-c3cccc(Cl)c3)o2)SC(=S)N1CCS(=O)(=O)O,3.13
13,O=C(/C=C/c1ccc(-c2ccccc2[N+](=O)[O-])o1)Nc1ccc(-c2nc3ccccc3o2)cc1,1.76
14,Cc1ccc(C)n1-c1ccc(SCC(=O)O)cc1,2.09
15,Cc1cc(Br)c(-c2ccc(/C=C3\NC(=S)NC3=O)o2)cc1C,3.19
16,C=CCN1C(=O)/C(=C\C=C\c2ccco2)C(=O)NC1=S (mixture of isomers),15.8
17,COc1ccc(N2C(=O)/C(=C/c3ccc(I)o3)C(=O)NC2=S)cc1 (mixture of isomers),4.44
18,CCOC(=O)c1[nH]nc2c1C(=O)N(c1ccc(Br)cc1)C2=O,2.64
19,O=C(O)C(Cc1ccccc1)N1C(=O)/C(=C/C=C/c2ccccc2)SC1=S (centres undefined),2.01
20,O=C1C(Cl)=C/C(=N\S(=O)(=O)c2ccc(Cl)cc2)C(Cl)=C1Cl,13.4
